XiGFP reactiv: X-chromosome reactivation activator; XiGFP mouse fibroblasts, % GFP-positive cells imaging, 3 d; cells co-treated with 5-aza-dC sensitizer; scaled so ellipticine positive control = 100%; activation, % at 7.58 µM; actives 0.055% (n = 360,000);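 active means mean normalized replicate activation at least 10% and every replicate at or above 10%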;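 further: 0% = median of on-plate neutral control wells and 100% = ellipticine 6 µM median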
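material = 68-5-11 XiGFP fibroblast line | medium = DMEM plus 5-aza-dC sensitizer | schedule = 3 days compound exposure | benchmarks = positive control ellipticine, 6 µM final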
SR-BI uptake up: SR-BI HDL lipid transfer activation. CHO ldlA[mSR-BI] cells, DiI-HDL uptake fluorescence, 3 h; 100 = double the neutral-control signal. activation, % at 12.5 µM. actives 0.096% (n = 320,000);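 active means mean replicate activation of at least 60% and every replicate at or above 60%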;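 further: 0% = median plate neutral-control signal and 100% = twice that signal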
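Test system: SR-BI-overexpressing, LDLR-lacking CHO cells; Medium: Ham's F12 with 0.5% BSA, HEPES 25 mM, pH 7.4; Schedule: 3 h, 37 °C; Technique: bottom-read fluorescence, 550/595 nm.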
HGIII-sPLA2 inh: Blocks human group III sPLA2 activity; Q9NZ20; QFRET BODIPY PC-A2 liposome hydrolysis, fluorescence; inhibition, % at 12.2 µM; actives 0.56% (n = 370,000); AID 743126;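 active means inhibition above mean plus 3 SD of compounds lying within the high and low control bounds, cut at about 19% in these data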;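 further: 0% = median of test compound wells and 100% = no enzyme DMSO wells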
Target sequence (Q9NZ20 whole entry, looked up): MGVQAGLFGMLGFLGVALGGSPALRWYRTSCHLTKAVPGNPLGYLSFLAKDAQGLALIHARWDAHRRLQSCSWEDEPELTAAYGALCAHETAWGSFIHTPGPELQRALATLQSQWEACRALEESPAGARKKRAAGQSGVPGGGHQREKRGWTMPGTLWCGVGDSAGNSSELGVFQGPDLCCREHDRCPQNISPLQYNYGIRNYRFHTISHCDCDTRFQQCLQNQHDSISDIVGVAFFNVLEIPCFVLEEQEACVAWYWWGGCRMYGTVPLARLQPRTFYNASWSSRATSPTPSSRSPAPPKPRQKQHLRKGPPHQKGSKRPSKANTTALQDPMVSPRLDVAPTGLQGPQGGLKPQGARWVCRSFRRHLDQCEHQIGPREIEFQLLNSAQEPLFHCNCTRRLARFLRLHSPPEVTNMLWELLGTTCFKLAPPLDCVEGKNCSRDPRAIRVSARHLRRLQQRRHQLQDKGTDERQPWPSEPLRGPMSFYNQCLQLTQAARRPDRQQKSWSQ
SR-BI DiI inh: inhibitors of mouse SR-BI mediated HDL lipid uptake. ldlA[mSR-BI] CHO cells, DiI-HDL uptake fluorescence, 3 h. Q61009. inhibition, % at 12.5 µM. actives 0.96% (n = 320,000). AID 488896;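 active means mean replicate inhibition of at least 70% and a set share of replicates each scoring 70 or more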;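 further: 0% = median of neutral control wells and 100% = median of positive control wells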
NSD2 HMT inh: inhibitors of human histone methyltransferase NSD2. O96028. NSD2 peptide methylation, AlphaScreen, 120 min. inhibition, % at 12.5 µM. actives 0.54% (n = 310,000); in the data active means inhibition above about 50%
ARNT TACC3 PPI: disruptors of human ARNT/TACC3 interaction; AlphaScreen His-ARNT PAS-B/GST-TACC3 binding, luminescence; TACC3 fragment carries E629A point mutation; actives 0.66% (n = 390,000); AID 623870; inhibition, % at 9.99 µM; Q9Y6A5;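 active means mean inhibition of replicates at least 50% and at least half of replicates each reaching 50%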;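 further: 0% = complete ARNT plus TACC3 wells and 100% = ARNT alone without TACC3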
Active calls of the source: *; · = no result shown. Most compounds without a hit are left out; they make up all but 2% or so of the library.

SMILES	XiGFP reactiv	SR-BI uptake up	HGIII-sPLA2 inh	SR-BI DiI inh	NSD2 HMT inh	ARNT TACC3 PPI
O=[N+]([O-])c1ccc(NCCCO)c(S(=O)(=O)N2CCOCC2)c1	0	-33	0	33	0	-9
COc1ccc(-c2sc3cc4c(cc3c2C#Cc2ccc(N)cc2)OCO4)cc1	0	-93	6	93*	·	-5
Cc1c(N/N=C(\C#N)C(=O)c2ccc(Cl)cc2)c(=O)n(-c2ccccc2)n1C	1	1	12	-1	0	60*
COCC#Cc1ccc([C@@H]2[C@H]3CN(S(=O)(=O)c4cccc(OC)c4)CCCCN3[C@H]2CO)cc1	0	·	·	·	·	1
CC(=O)N1[C@H](CO)[C@H](c2ccccc2)[C@H]1CN(C)C(=O)c1ccccc1F	0	·	·	·	·	-1
CC(=O)C1=C(C)N(CC2CC2)C(=O)N[C@H]1c1ccccc1	0	25	11	-25	·	-5
O=C1C=CC(=O)N1c1ccc(OC(F)F)cc1	0	0	20*	0	·	-13
CC1(CC(=O)N/N=C/c2cc3c(cc2Br)OCO3)OCCO1	0	-5	1	5	-1	-3
O=C(C1CC1)N1CCCCN2[C@H](CO)[C@H](c3ccc(C#CC4CCCC4)cc3)[C@@H]2C1	0	·	·	·	·	8
C=C1CCC[C@]2(C)C[C@H]3OC(=O)C(CN(Cc4ccc(OC)c(OC)c4)CC(C)O)[C@H]3CC12 (some centres undefined)	0	-11	11	11	0	-2
CC(C)Cc1nnc(NC(=O)c2cccc(S(=O)(=O)N3CCN(C)CC3)c2)s1	0	-23	4	23	2	-7
O=C(N/N=C/c1ccccn1)c1ccc(Br)o1	·	28	-1	-28	-2	69*
O=C(c1ccccn1)N1C[C@H]2[C@@H](c3ccccc31)[C@@H](CO)N2C(=O)CC1CC1	0	·	·	·	·	45*
CN(C)C(=O)C[C@@H]1CC[C@H]2[C@@H](COC[C@@H](O)CN2Cc2nccs2)O1	0	·	·	·	·	-7
COc1ccc(OC)c(NC(=O)c2cc(-c3cc(C)c(C)cc3O)n[nH]2)c1	0	-70	-3	70	-1	1
CCOC(=O)C1(CCc2ccccc2)CCN(C(=O)C2CCOCC2)CC1	0	-80	4	80*	10	-8
COC(=O)c1cc2c(c3c4cc(F)ccc4n(S(=O)(=O)c4cccc(C)c4)c13)C(=O)N(Cc1ccc(N(C)C)cc1)C2	0	·	8	·	·	·
Cc1ccc(O)c(NC2=C(Cl)C(=O)N(Cc3ccccc3)C2=O)c1	0	-77	-3	77*	1	-7
COCc1nnc(NC(=O)c2ccc(S(=O)(=O)N3CCCCCC3)cc2)o1	·	-1	0	1	·	36
CCOc1ccc(NC(=O)CS(=O)CC(=O)NC2CCCc3ccccc32)cc1 (centres undefined)	·	-74	-7	74*	-1	-7
CC(C)(C)C(=O)Nc1ccc(C(=O)N/N=C/c2ccccc2OC(=O)c2ccc(Cl)cc2)cc1	0	-97	2	97*	-3	0
Cc1cccc(S(=O)(=O)N(C)C[C@@H]2OCc3ccccc3-c3c(n(C)c4ccccc34)C(=O)N([C@H](C)CO)C[C@H]2C)c1	0	·	·	·	·	·
CN1C(=O)c2cc(NC(=O)NC3CCCC3)ccc2OC[C@@H]2O[C@H](CC(=O)NC3CCC3)CC[C@@H]21	0	·	·	·	·	·
CC(=O)NC(c1ccc(Cl)cc1)c1ccc2cccnc2c1O (centres undefined)	0	35	8	-35	38	27
CSc1ccc(/C=N/Nc2cccc(C(=O)O)c2)cc1	·	3	·	-3	99*	-18
COC(=O)c1ccc2c(c1)C(C)(C)C(/C=C/c1ccc(OC)c(OC)c1OC)=[N+]2C	·	-105	11	105*	-2	5
C[C@@H]1CN([C@@H](C)CO)C(=O)c2cc(NC(=O)Nc3ccc(F)cc3)ccc2O[C@@H](C)CCCCO[C@H]1CN(C)Cc1ccc(Cl)c(Cl)c1	0	·	·	·	·	48*

Screens deposited in PubChem BioAssay by several laboratories.
